Reference: ChEMBL document CHEMBL4622830, “Substituted pteridinones as p90 ribosomal S6 protein kinase (RSK) inhibitors: A structure-activity study” (Bioorg Med Chem, 2020)
Calls of active or inactive are those of the source. No cut-off for these calls is given here.

Key:
[1] = target: T1, Ribosomal protein S6 kinase alpha-3 (Homo sapiens, UniProt P51812); assay: Inhibition of full length human GST-tagged RSK2 using Ulight-rpS6 as substrate incubated for 1 hr in presence of ATP by TR FRET assay
[2] = system: HEK293; assay: Cytotoxicity in HEK293 cells assessed as reduction in cell viability; type: cell-based; settings: human
[3] = target: Ribosomal protein S6 kinase alpha-1 (Homo sapiens, UniProt Q15418); assay: Inhibition of RSK1 (unknown origin)
[4] = target: Ribosomal protein S6 kinase alpha-2 (Homo sapiens, UniProt Q15349); assay: Inhibition of RSK3 (unknown origin)
[5] = system: MOLM-13; assay: Antiproliferative activity against human MOLM13 assessed as reduction in cell viability at 60 uM incubated for 72 hrs by MTS assay; type: functional; settings: MOLM-13, 72 h, read-out: GI
[6] = system: MOLM-13; assay: Antiproliferative activity against human MOLM13 assessed as reduction in cell viability incubated for 72 hrs by CellTox green assay; type: functional, cell-based; settings: MOLM-13, 72 h
[7] = target: T1, Ribosomal protein S6 kinase alpha-3; assay: Inhibition of RSK2 (unknown origin)
[8] = system: MOLM-13; assay: Antiproliferative activity against human MOLM13 assessed as reduction in cell viability incubated for 72 hrs by CellTiter-Glo assay; type: functional, cell-based; settings: MOLM-13, 72 h
In short: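 CellTiter-Glo viability in MOLM-13 cells seeded at 30,000 per well, treated across 60 µM to 247 nM at 37°C for up to 72 h. Plates equilibrated 30 min at RT, reagent added, shaken 2 min, luminescence read after 10 min. Final DMSO ≤0.5%; n = 3.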

[9] = system: MOLM-13; assay: Antiproliferative activity against human MOLM13 assessed as reduction in cell viability at 0.25 to 60 uM incubated for 24 hrs by CellTox green assay; type: functional, cell-based
In short: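 Cytotoxicity read by CellTox Green: MOLM-13 cells, 60,000 per well, in medium with CellTox Green dye at 1:500, treated over 60 μM to 247 nM at 37°C. Fluorescence (ex 485/em 520 nm) read at 0, 24, 48 and 72 h.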

[10] = target: Bromodomain-containing protein 4 (Homo sapiens, UniProt O60885); assay: Binding affinity to BRD4 bromodomain 1 (unknown origin) by ITC assay
[11] = system: MOLM-13; assay: Antiproliferative activity against human MOLM13 assessed as reduction in cell viability at 0.25 to 60 uM incubated for 24 hrs by MTS assay; type: functional, cell-based
In short: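 MOLM-13 cells, 60,000 per well, given compound over 60 μM to 247 nM, incubated at 37°C for 24 to 72 h. CellTiter 96 AQueous One (MTS) reagent added for 3 h, formazan absorbance read at 490 nm. EC50 or percentage values derived.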

[12] = system: MOLM-13; assay: Antiproliferative activity against human MOLM13 assessed as reduction in cell viability at 0.25 to 60 uM incubated for 24 hrs by CellTiter-Glo assay; type: functional, cell-based
In short: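 MOLM-13 cells, 30,000 per well in medium, treated over 60 μM to 247 nM and held at 37°C for 24 to 72 h. Plates equilibrated 30 min at RT, CellTiter-Glo reagent added, shaken 2 min, luminescence read after 10 min at rt. n = 3.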

[13] = system: MOLM-13; assay: Antiproliferative activity against human MOLM13 assessed as reduction in cell viability incubated for 72 hrs by MTS assay; type: functional, cell-based; settings: MOLM-13, 72 h
[14] = target: T1, Ribosomal protein S6 kinase alpha-3; assay: Inhibition of full length human GST-tagged RSK2 using Ulight-rpS6 as substrate at 10 uM incubated for 1 hr in presence of ATP by TR FRET assay
In short: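 Recombinant RSK2 at 500 pM final with 250 nM ULight-rpS6 (Ser235/236) substrate and 3 μM ATP, in 50 mM HEPES pH 7.5, 10 mM MgCl2, 1 mM EGTA, 2 mM DTT, 0.01% Tween 20. DMSO ≤0.5%. Ran 1 h at room temperature, stopped with 10 mM EDTA. Eu anti-phospho antibody (2 nM) TR-FRET, 665/615 nm ratio read.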

T1 sequence (P51812 whole entry): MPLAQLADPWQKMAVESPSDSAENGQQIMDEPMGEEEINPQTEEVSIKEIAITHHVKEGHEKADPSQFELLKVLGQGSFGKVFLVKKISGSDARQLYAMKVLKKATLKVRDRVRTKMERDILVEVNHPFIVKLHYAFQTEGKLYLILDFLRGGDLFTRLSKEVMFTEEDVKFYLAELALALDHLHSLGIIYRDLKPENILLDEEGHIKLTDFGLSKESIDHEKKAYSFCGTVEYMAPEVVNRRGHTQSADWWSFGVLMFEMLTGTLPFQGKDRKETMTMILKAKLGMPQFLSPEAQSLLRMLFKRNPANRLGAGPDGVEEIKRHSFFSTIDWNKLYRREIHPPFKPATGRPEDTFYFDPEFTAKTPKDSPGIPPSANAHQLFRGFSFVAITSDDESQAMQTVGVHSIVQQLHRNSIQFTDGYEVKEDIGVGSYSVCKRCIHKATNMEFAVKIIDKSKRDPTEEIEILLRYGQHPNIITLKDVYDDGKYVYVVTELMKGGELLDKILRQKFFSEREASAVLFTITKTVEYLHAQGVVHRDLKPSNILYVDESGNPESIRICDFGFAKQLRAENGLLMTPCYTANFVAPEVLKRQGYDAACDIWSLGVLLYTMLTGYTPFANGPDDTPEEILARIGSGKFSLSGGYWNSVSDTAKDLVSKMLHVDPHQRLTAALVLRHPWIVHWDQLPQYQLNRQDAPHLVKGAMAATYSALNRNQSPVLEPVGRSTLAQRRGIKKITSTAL
Ribosomal protein S6 kinase alpha-2, sequence (Q15349 whole entry): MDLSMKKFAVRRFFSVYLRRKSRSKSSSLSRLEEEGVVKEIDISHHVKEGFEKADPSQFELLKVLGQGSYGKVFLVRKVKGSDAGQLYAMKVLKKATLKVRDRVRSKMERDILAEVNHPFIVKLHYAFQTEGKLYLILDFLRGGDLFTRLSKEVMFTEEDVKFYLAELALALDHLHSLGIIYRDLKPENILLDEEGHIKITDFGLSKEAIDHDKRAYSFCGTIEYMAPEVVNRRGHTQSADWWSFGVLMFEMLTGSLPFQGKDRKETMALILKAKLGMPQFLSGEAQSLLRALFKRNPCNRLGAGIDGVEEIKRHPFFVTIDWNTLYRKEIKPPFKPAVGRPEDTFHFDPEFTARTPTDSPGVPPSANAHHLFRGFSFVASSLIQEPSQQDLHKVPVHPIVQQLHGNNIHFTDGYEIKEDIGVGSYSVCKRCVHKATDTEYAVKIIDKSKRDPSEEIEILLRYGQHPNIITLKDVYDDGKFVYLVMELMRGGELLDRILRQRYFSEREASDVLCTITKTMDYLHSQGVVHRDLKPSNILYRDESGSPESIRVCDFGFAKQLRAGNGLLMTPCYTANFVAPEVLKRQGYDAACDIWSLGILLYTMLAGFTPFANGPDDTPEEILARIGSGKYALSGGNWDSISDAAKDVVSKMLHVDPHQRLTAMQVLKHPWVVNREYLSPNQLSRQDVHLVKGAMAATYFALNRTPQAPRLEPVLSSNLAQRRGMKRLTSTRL
Ribosomal protein S6 kinase alpha-1, sequence (Q15418 whole entry): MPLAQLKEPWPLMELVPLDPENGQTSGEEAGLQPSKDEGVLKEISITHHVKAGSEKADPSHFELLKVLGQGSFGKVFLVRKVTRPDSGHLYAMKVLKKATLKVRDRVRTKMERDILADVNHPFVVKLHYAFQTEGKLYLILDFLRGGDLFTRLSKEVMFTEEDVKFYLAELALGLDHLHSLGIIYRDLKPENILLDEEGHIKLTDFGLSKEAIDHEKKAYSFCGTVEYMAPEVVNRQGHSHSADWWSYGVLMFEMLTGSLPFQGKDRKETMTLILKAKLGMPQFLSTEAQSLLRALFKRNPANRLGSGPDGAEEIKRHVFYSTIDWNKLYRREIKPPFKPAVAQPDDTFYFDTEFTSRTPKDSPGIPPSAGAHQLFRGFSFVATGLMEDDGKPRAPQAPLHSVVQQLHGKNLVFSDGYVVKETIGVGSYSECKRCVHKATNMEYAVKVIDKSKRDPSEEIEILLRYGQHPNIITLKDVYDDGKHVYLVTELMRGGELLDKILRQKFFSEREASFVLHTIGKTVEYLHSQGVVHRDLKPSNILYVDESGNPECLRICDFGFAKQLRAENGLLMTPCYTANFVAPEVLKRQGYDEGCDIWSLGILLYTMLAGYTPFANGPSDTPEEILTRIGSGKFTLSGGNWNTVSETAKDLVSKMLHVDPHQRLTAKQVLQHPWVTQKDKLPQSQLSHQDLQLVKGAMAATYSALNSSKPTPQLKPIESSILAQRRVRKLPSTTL

How did the IC50 [1] turn out when CC(C)CCN1c2nc(Nc3ccc(O)c(Cl)c3)ncc2N(C)C(=O)C1C (configuration not stated) was run?
Its IC50 is 0.0715 µM.

Oc1c(F)cc(-c2cnccc2-c2ccc(N3CCOCC3)cc2)cc1F was tested. Which Activity [2] did it give?
Its Activity is “Toxic”.

What about the IC50 [3] of the same molecule?
Its IC50 is 0.006 µM.

And the IC50 [4]?
Its IC50 is 0.004 µM.

What about the inhibition of growth at 60 µM [5] of the same molecule?
The inhibition of growth at 60 µM was 79%.

What about the EC50 [6] of the same molecule?
Its EC50 is 23.4 µM.

And the IC50 [7]?
Its IC50 is 0.005 µM.

What about the EC50 [8] of the same molecule?
Its EC50 is 19.1 µM.

Which results are given for CC(C)CCN1c2nc(Nc3cc(F)c(O)c(F)c3)ncc2N(C)C(=O)C1C (configuration not stated)?
Activity [9]: Active; Kd [10]: 3.5 µM; EC50 [6]: 3.41 µM; Activity [11]: Active; EC50 [8]: 1.89 µM; Activity [12]: Active; EC50 [13]: 2.8 µM

How did the IC50 [1] turn out when CC(C)CCN1c2nc(Nc3ccc(O)c(Br)c3)ncc2N(C)C(=O)C1C (configuration not stated) was run?
The IC50 was 0.141 µM.

Nc1nc(Nc2cc(F)c(O)c(F)c2)ncc1[N+](=O)[O-] was tested. Which inhibition [14] did it give?
The inhibition was 72%.

With CC(C)CCN1CC(=O)N(C)c2cnc(Nc3ccc(O)c(F)c3)nc21 as the molecule, how does the IC50 [1] read?
Its IC50 is 0.0247 µM.

What does the source list for CC(C)CCN1c2nc(Nc3cc(F)c(O)c(F)c3)ncc2NC(=O)C1C (configuration not stated)?
IC50 [1]: 0.0182 µM; Activity [2]: Toxic; inhibition of growth at 60 µM [5]: 56%; EC50 [6]: 18.1 µM; EC50 [8]: 17.4 µM

What does the source list for CC(C)CCN1CC(=O)Nc2cnc(Nc3cc(F)c(O)c(F)c3)nc21?
IC50 [1]: 0.0234 µM; EC50 [6]: 6.85 µM; EC50 [8]: 6.2 µM; EC50 [13]: 6.82 µM

How did the inhibition [14] turn out when CC(C)CCN1c2nc(Nc3cc(Br)c(O)c(Br)c3)ncc2N(C)C(=O)C1C (configuration not stated) was run?
Its inhibition is 78%.

CC(C)CCN1CC(=O)N(C)c2cnc(Nc3cc(F)c(O)c(F)c3)nc21 was tested. Which IC50 [1] did it give?
The IC50 was 0.0176 µM.

And the EC50 [6]?
Its EC50 is 4.54 µM.

And the EC50 [8]?
The EC50 was 1.67 µM.

And the EC50 [13]?
Its EC50 is 2.71 µM.

With CC(C)CCN1c2nc(Nc3cc(F)cc(F)c3)ncc2N(C)C(=O)C1C (configuration not stated) as the molecule, how does the inhibition [14] read?
The inhibition was 71%.

How did the IC50 [1] turn out when CC(C)CCN1c2nc(Nc3ccc(O)c(F)c3)ncc2N(C)C(=O)C1C (configuration not stated) was run?
The IC50 was 0.0254 µM.

And the EC50 [6]?
Its EC50 is 3.16 µM.

And the EC50 [8]?
The EC50 was 0.87 µM.

And the EC50 [13]?
Its EC50 is 1.69 µM.

COc1c(F)cc(Nc2ncc3c(n2)N(CCC(C)C)C(C)C(=O)N3C)cc1F (configuration not stated) was tested. Which inhibition [14] did it give?
Its inhibition is 43%.

CC(C)CCN1c2nc(Nc3ccc(CO)cc3)ncc2N(C)C(=O)C1C (configuration not stated) was tested. Which IC50 [1] did it give?
The IC50 was 0.739 µM.

How did the IC50 [1] turn out when CC(C)CCN1CC(=O)Nc2cnc(Nc3ccc(O)c(F)c3)nc21 was run?
The IC50 was 0.0383 µM.

And the EC50 [6]?
The EC50 was 4.64 µM.

What about the EC50 [8] of the same molecule?
Its EC50 is 2.23 µM.

And the EC50 [13]?
Its EC50 is 4.39 µM.

For CC(C)CCN1c2nc(Nc3cc(Cl)c(O)c(Cl)c3)ncc2N(C)C(=O)C1C (configuration not stated), which inhibition [14] is on record?
The inhibition was 83%.

How did the inhibition [14] turn out when CC1Nc2nc(Nc3cc(F)c(O)c(F)c3)ncc2NC1=O (configuration not stated) was run?
Its inhibition is 83%.

For Nc1cnc(Nc2cc(F)c(O)c(F)c2)nc1N, which inhibition [14] is on record?
Its inhibition is 38%.

For CC(C)CCN1c2nc(Nc3ccc(O)cc3)ncc2N(C)C(=O)C1C (configuration not stated), which IC50 [1] is on record?
The IC50 was 0.0548 µM.

How did the inhibition [14] turn out when Oc1c(F)cc(Nc2ncccn2)cc1F was run?
The inhibition was 45%.

CN1CCN(c2ccc(-c3ccncc3-c3cc(F)c(O)c(F)c3)cc2)CC1 was tested. Which Activity [2] did it give?
The Activity was “Toxic”.

And the inhibition of growth at 60 µM [5]?
Its inhibition of growth at 60 µM is 75%.

What about the EC50 [6] of the same molecule?
The EC50 was 22 µM.

And the EC50 [8]?
Its EC50 is 9.71 µM.
